In ChEMBL document CHEMBL3044673, “Design, synthesis and insecticidal activity of novel phenylpyrazoles containing a 2,2,2-trichloro-1-alkoxyethyl moiety” (2010):

Key:
Format in all cases: functional
Aphis craccivora [1] = experiment: Ratio of LC50 of ethiprole to LC50 of test compound against Aphis craccivora (cowpea aphid) infested tender soybean shoots exposed to test compound solution assessed as insect mortality measured 24 hr post compound treatment
Plutella xylostella [2] = experiment: Insecticidal activity against Plutella xylostella (diamondback moth) grown on compound pre-treated fresh cabbage leaves assessed as insect mortality at 2.5 mg/kg measured 3 days post compound treatment by leaf-dip method
Method in brief: (§1)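 Leaf-dip stomach-toxicity assay on laboratory-reared diamondback moth. Test solutions came from a 200 mg L^-1 stock in dimethylformamide, diluted with water containing TW-20. Control leaves were treated with water and dimethylformamide. Tests were held at 25±1 °C, percentage mortality was scored 3 days after treatment, and each treatment was run three times.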

Plutella xylostella [3] = experiment: Insecticidal activity against Plutella xylostella (diamondback moth) grown on compound pre-treated fresh cabbage leaves assessed as insect mortality at 5 mg/kg measured 3 days post compound treatment by leaf-dip method; settings: Plutella xylostella; method in brief: as §1
Plutella xylostella [4] = experiment: Insecticidal activity against Plutella xylostella (diamondback moth) grown on compound pre-treated fresh cabbage leaves assessed as insect mortality at 10 mg/kg measured 3 days post compound treatment by leaf-dip method; settings: Plutella xylostella; method in brief: as §1
Plutella xylostella [5] = experiment: Insecticidal activity against Plutella xylostella (diamondback moth) grown on compound pre-treated fresh cabbage leaves assessed as insect mortality at 25 mg/kg measured 3 days post compound treatment by leaf-dip method; settings: Plutella xylostella; method in brief: as §1
Plutella xylostella [6] = experiment: Insecticidal activity against Plutella xylostella (diamondback moth) grown on compound pre-treated fresh cabbage leaves assessed as insect mortality at 50 mg/kg measured 3 days post compound treatment by leaf-dip method; method in brief: as §1
Plutella xylostella [7] = experiment: Insecticidal activity against Plutella xylostella (diamondback moth) grown on compound pre-treated fresh cabbage leaves assessed as insect mortality at 100 mg/kg measured 3 days post compound treatment by leaf-dip method; method in brief: as §1
Plutella xylostella [8] = experiment: Insecticidal activity against Plutella xylostella (diamondback moth) grown on compound pre-treated fresh cabbage leaves assessed as insect mortality at 200 mg/kg measured 3 days post compound treatment by leaf-dip method; method in brief: as §1
Culex pipiens pallens [9] = experiment: Insecticidal activity against Culex pipiens pallens (mosquito) assessed as insect mortality at 25 ug/kg measured 1 day post compound treatment; settings: 24 h
Method in brief: (§2)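 Fourth-instar Culex pipiens pallens larvae, 20 per test, were laboratory-reared and placed in 100 mL of test solution made by adding 1 mL of compound dilution to 99 mL of water. Tests were held at 25±1 °C, percentage mortality was scored 1 day after treatment, and each test was run three times.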

Culex pipiens pallens [10] = experiment: Insecticidal activity against Culex pipiens pallens (mosquito) assessed as insect mortality at 50 ug/kg measured 1 day post compound treatment; settings: 24 h; method in brief: as §2
Culex pipiens pallens [11] = experiment: Insecticidal activity against Culex pipiens pallens (mosquito) assessed as insect mortality at 100 ug/kg measured 1 day post compound treatment; settings: Culex pipiens, 24 h; method in brief: as §2
Aphis craccivora [12] = experiment: Insecticidal activity against Aphis craccivora (cowpea aphid) infested tender soybean shoots exposed to test compound solution assessed as insect mortality measured 24 hr post compound treatment
Method in brief: (§3)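 Soybean tender shoots carrying 60 aphids were dipped in test solutions. Solutions were made from a 200 mg L^-1 stock in dimethylformamide, diluted with water containing TW-20. Insects were laboratory-reared, tests were held at 25±1 °C, and mortality was scored.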

Aphis craccivora [13] = experiment: Insecticidal activity against Aphis craccivora (cowpea aphid) infested tender soybean shoots exposed to 2.5 mg/kg test compound solution assessed as insect mortality measured 24 hr post compound treatment; settings: Aphis craccivora, 24 h; method in brief: as §3
Aphis craccivora [14] = experiment: Insecticidal activity against Aphis craccivora (cowpea aphid) infested tender soybean shoots exposed to 5 mg/kg test compound solution assessed as insect mortality measured 24 hr post compound treatment; settings: Aphis craccivora, 24 h; method in brief: as §3
Aphis craccivora [15] = experiment: Insecticidal activity against Aphis craccivora (cowpea aphid) infested tender soybean shoots exposed to 10 mg/kg test compound solution assessed as insect mortality measured 24 hr post compound treatment; settings: Aphis craccivora, 24 h; method in brief: as §3
Aphis craccivora [16] = experiment: Insecticidal activity against Aphis craccivora (cowpea aphid) infested tender soybean shoots exposed to 25 mg/kg test compound solution assessed as insect mortality measured 24 hr post compound treatment; method in brief: as §3
Aphis craccivora [17] = experiment: Insecticidal activity against Aphis craccivora (cowpea aphid) infested tender soybean shoots exposed to 50 mg/kg test compound solution assessed as insect mortality measured 24 hr post compound treatment; method in brief: as §3
Aphis craccivora [18] = experiment: Insecticidal activity against Aphis craccivora (cowpea aphid) infested tender soybean shoots exposed to 100 mg/kg test compound solution assessed as insect mortality measured 24 hr post compound treatment; method in brief: as §3
Aphis craccivora [19] = experiment: Insecticidal activity against Aphis craccivora (cowpea aphid) infested tender soybean shoots exposed to 200 mg/kg test compound solution assessed as insect mortality measured 24 hr post compound treatment; method in brief: as §3
Mythimna separata = experiment: Insecticidal activity against Mythimna separata (Oriental armyworm) grown on compound pre-treated corn leaves assessed as insect mortality at 200 mg/kg measured 3 days post compound treatment by leaf-dip method
Culex pipiens pallens [20] = experiment: Insecticidal activity against Culex pipiens pallens (mosquito) assessed as insect mortality at 2.5 ug/kg measured 1 day post compound treatment; settings: 24 h; method in brief: as §2
Culex pipiens pallens [21] = experiment: Insecticidal activity against Culex pipiens pallens (mosquito) assessed as insect mortality at 5 ug/kg measured 1 day post compound treatment; settings: 24 h; method in brief: as §2
Culex pipiens pallens [22] = experiment: Insecticidal activity against Culex pipiens pallens (mosquito) assessed as insect mortality at 10 ug/kg measured 1 day post compound treatment; settings: 24 h; method in brief: as §2

Row | Compound | RatioLC50 (Aphis craccivora [1]) | mortality at 2.5 mg/kg (Plutella xylostella [2]) [%] | mortality at 5 mg/kg (Plutella xylostella [3]) [%] | mortality at 10 mg/kg (Plutella xylostella [4]) [%] | mortality at 25 mg/kg (Plutella xylostella [5]) [%] | mortality at 50 mg/kg (Plutella xylostella [6]) [%] | mortality at 100 mg/kg (Plutella xylostella [7]) [%] | mortality at 200 mg/kg (Plutella xylostella [8]) [%] | mortality at 0.025 mg/kg (Culex pipiens pallens [9]) [%] | mortality at 0.05 mg/kg (Culex pipiens pallens [10]) [%] | mortality at 0.1 mg/kg (Culex pipiens pallens [11]) [%] | LC50 (Aphis craccivora [12]) [mg/kg] | mortality at 2.5 mg/kg (Aphis craccivora [13]) [%] | mortality at 5 mg/kg (Aphis craccivora [14]) [%] | mortality at 10 mg/kg (Aphis craccivora [15]) [%] | mortality at 25 mg/kg (Aphis craccivora [16]) [%] | mortality at 50 mg/kg (Aphis craccivora [17]) [%] | mortality at 100 mg/kg (Aphis craccivora [18]) [%] | mortality at 200 mg/kg (Aphis craccivora [19]) [%] | mortality at 200 mg/kg (Mythimna separata) [%] | further results
1 | CCCOC(Nc1c([S+]([O-])CC)c(C#N)nn1-c1c(Cl)cc(C(F)(F)F)cc1Cl)C(Cl)(Cl)Cl (stereo not drawn) | 7.9 | 0 | 27 | 44 | 87 | 100 | 100 | 100 | 0 | 100 | 100 | 1.4873 | 89 | 100 | 100 | 100 | 100 | 100 | 100 |  | 
2 | CCCOC(Nc1c([S+](C)[O-])c(C#N)nn1-c1c(Cl)cc(C(F)(F)F)cc1Cl)C(Cl)(Cl)Cl (stereo not drawn) | 4.3 | 0 | 30 | 71 | 100 | 100 | 100 | 100 | 50 | 100 | 100 | 2.7616 | 0 | 91 | 100 | 100 | 100 | 100 | 100 | 40 | 
3 | COC(Nc1c([S+](C)[O-])c(C#N)nn1-c1c(Cl)cc(C(F)(F)F)cc1Cl)C(Cl)(Cl)Cl (stereo not drawn) | 4.2 | 34 | 88 | 91 | 100 | 100 | 100 | 100 |  | 50 | 100 | 2.8848 | 0 | 88 | 100 | 100 | 100 | 100 | 100 |  | 
4 | CCSc1c(C#N)nn(-c2c(Cl)cc(C(F)(F)F)cc2Cl)c1NC(OCCCl)C(Cl)(Cl)Cl (stereo not drawn) |  |  | 0 | 27 | 43 | 88 | 100 | 100 | 100 | 100 | 100 |  |  | 0 | 51 | 100 | 100 | 100 | 100 |  | mortality at 0.0025 mg/kg (Culex pipiens pallens [20]): 60%; mortality at 0.005 mg/kg (Culex pipiens pallens [21]): 100%; mortality at 0.01 mg/kg (Culex pipiens pallens [22]): 100%
5 | CCSc1c(C#N)nn(-c2c(Cl)cc(C(F)(F)F)cc2Cl)c1NC(OCCF)C(Cl)(Cl)Cl (stereo not drawn) |  |  | 0 | 29 | 100 | 100 | 100 | 100 | 100 | 100 | 100 |  |  | 0 | 11 | 29 | 100 | 100 | 100 | 20 | mortality at 0.005 mg/kg (Culex pipiens pallens [21]): 0%; mortality at 0.01 mg/kg (Culex pipiens pallens [22]): 100%
